In the EternaBench riboswitch data:

What was measured:
MS2 coat protein [1] = assay: apparent Kd, MS2 coat protein; higher = weaker binding; RNA-MaP array; theophylline 2 mM where present
Summary of the method: (§1)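 The titrant was SNAP-549-labelled MS2 coat protein, run from 0.7 or 1.5 nM in doubling steps to 3 µM. It was applied to designs transcribed by stalled E. coli RNA polymerase on Illumina sequencing-chip clusters, without ligand first and then with constant ligand, in 100 mM Tris-HCl pH 7.5, 80 mM KCl, 4 mM MgCl2, BSA, DTT, yeast tRNA and Tween-20. The apparent Kd is the median of filtered per-cluster binding-curve fits, with green signal normalised to red-channel RNA signal and control-cluster median Fmax.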

MS2 coat protein [2] = assay: apparent Kd, MS2 coat protein; higher = weaker binding; RNA-MaP array; tryptophan 2.4 mM where present
Summary of the method: as §1

[3] = designed as: OFF switch for theophylline, no ligand
[4] = ligand present: theophylline, designed as: OFF switch for theophylline
[5] = designed as: ON switch for theophylline, no ligand
[6] = ligand present: theophylline, designed as: ON switch for theophylline
[7] = designed as: ON switch for tryptophan, no ligand
[8] = ligand present: tryptophan, designed as: ON switch for tryptophan
[9] = designed as: OFF switch for tryptophan, no ligand
[10] = ligand present: tryptophan, designed as: OFF switch for tryptophan

Sequence	apparent Kd (MS2 coat protein [2]; [7]) [µM]	apparent Kd (MS2 coat protein [2]; [8]) [µM]	apparent Kd (MS2 coat protein [2]; [9]) [µM]	apparent Kd (MS2 coat protein [2]; [10]) [µM]	other results
ACAUGAAGAACAGCGGUGGGCGCGCUCGAUACCAGUACUUUAAAAUACCCUUGGCAGCGACAUGAGGAUCACCCAUGUGAGAUGA					apparent Kd (MS2 coat protein [1]; [3]): 0.0153 µM; apparent Kd (MS2 coat protein [1]; [4]): 0.0286 µM
UUUGAUAGGACAGAUACCAGCGUGUUGUUGAACAUGAGGAUCACCCAUGUAGUGAUCAGGCGCCCUUGGCAGCUGGUUUGUUAGG					apparent Kd (MS2 coat protein [1]; [5]): 0.416 µM; apparent Kd (MS2 coat protein [1]; [6]): 0.347 µM
ACAUGAAGAACAGCGGUGGGCGCGCUCGAUACCAGUACUUUGAUUUACCCUUGGCAGCGACAUGAGGAUCACCCAUGUGAGAUGA					apparent Kd (MS2 coat protein [1]; [3]): 0.018 µM; apparent Kd (MS2 coat protein [1]; [4]): 0.0276 µM
UUACAUGAGGAUCACCCAUGUCAUAAUGAUACCAGAUAGUUGAUGAUCCCUUGGCAGCAUAGUACCUAGACAUGUGAGUCAUAGG					apparent Kd (MS2 coat protein [1]; [5]): 0.113 µM; apparent Kd (MS2 coat protein [1]; [6]): 0.132 µM
ACAUGAGGAUCACCCAUGUGCCGAGUUGAUACCAGACCCGCACUAGUCCCUUGGCAGCAACUACGUGUGGGACACCCAUGUUAAG					apparent Kd (MS2 coat protein [1]; [3]): 0.0544 µM; apparent Kd (MS2 coat protein [1]; [4]): 0.0713 µM
UACAUGAGGAUCACCCAUGUAUAACCGGUACGAGGACCGGUACGGCCGCCACUCGAAACAUGAGGAUCACCCAUGUGCUACUAUU	0.0345	0.0356			
GAGUAGAGGACGGCCGCCACUGAACAUGAGGAUCACCCAUGUCGUGAUCCGUUACCUAGGGUAGAUAGGACCGGGUCAUGUACUC			0.0426	0.0425	
UAUCGUCAGACGGCCGCCACUAGAACAUGAGGAUCACCCAUGUACUAGUGGCAUACCUCAUGAACUAGGACCGGGUCUGACGAAU			0.00933	0.00925	
AAAAUAAUGGCGGCCGCCACUAACUCAUAUACAUCAUGUACAUGAGGAUCACCCAUGUAGGUGUAUAGGACCGGGCCAUAAUUAA			0.0186	0.0255	
AGGUGACAUGAGGAUCACCCAUGUGGCUUACGAGGACCGGUACGGCCGCCACUCGGUGUGACCUCCGCAUUCACAUAAUAAUCUU	0.0539	0.0453			
AGUGUCGGAGCGGCCGCCACUAGCACAUCUGGUCGCCAUGGCAACAUGAGGAUCACCCAUGUUGCUAGGACCGGGCUCAAUAUUU			0.00938	0.0106	
AUUCAUGAAAACAUGACAUGAGGAUCACUCCGAGGACCGGUACGGCCGCCACUCGCGAGGAGGCACAUGAGGAUCACCCAUGUUA	0.114	0.0828			
AAUGUAUGGCACAUGAGGAUCACCCAUGUGCGAGGACCGGUACGGCCGCCACUCGGUCAAGGGAUCUUACCUCUAUACAUUAAUG			0.0104	0.0188	
CAAUGCAGGUCGGCCGCCACUACACACAUGAGGAUCACCCAUGUAGUUACUGGGUGAAGUGGCAGUAGGACCGGGACCUGCAUAA	0.373	0.265			
UGGUACUAGGCGGCCGCCACUGGGAGAUACAUGAGGAUCACCCAUGUUUAAUGCCGAGAGGCAACUAGGACCGGGCCUAGUACAU	0.117	0.0265			
UACCCAUGAGUUGGAAAAGCUCAUGGGUAUCGAGGACCGGUACGGCCGCCACUCGGCUGUACAUGAGGAUCACCCAUGUCAGGGU	0.432	0.585			
CAAUAUAUAGCGGCCGCCACUUACUCAUGAGGUAACAACAUGAGGAUCACCCAUGUUUGAGGAUCAAGGACCGGGCUAUAUAUUG	0.0271	0.0199			
GAUAUAUACUCGGCCGCCACUGAGAGAGUCAUGUAAACAUGAGGAUCACCCAUGUAAUAUAUAUACAGGACCGGGAGUAUAUUAA			0.0148	0.0142	
CUCCCGUGGUCGGCCGCCACUGGAGGCCUCGCGCGACAUGAGGAUCACCCAUGUUGGCCCGGCUUCAGGACCGGGAUCGCGUGAG	0.0124	0.0114			
AAUAGUCCUCGACAUGAGGAUCACCCAUGUCGAGGACCGGUACGGCCGCCACUCGACAUGAGGAUCACCCAUGUUGAGUGAUAAA			0.00834	0.00772	
GCCGCUGCCGCGGUGUGUGUGGGUGGGUGACGAGGACCGGUACGGCCGCCACUCGCGAUCGCACAUGAGGAUCACCCAUGUGUAA			0.015	0.0218	
AAUGCCGGAUCGGCCGCCACUGGUUGGCUCUGUGUACAUGAGGAUCACCCAUGUCCAUCCCAAACCAGGACCGGGAUCUUUGUGU	0.0131	0.00883			
GGCUUCAACUCGGCCGCCACUGGUGAUCCUCAUGUACAUGAGGAUCACCCAUGUACAUGAGACUACAGGACCGGGAGAUCAGCAA	0.00834	0.0077			
CUUGGCUGUGCGGCCGCCACUGGCUCAUCCUGCAUUACAUGAGGAUCACCCAUGUUGCGGCCUCCCAGGACCGGGCAUAGCCUGA	0.253	0.139			
AAUGUAUGGCACAUGAGGAUCACCCAUGUGCGAGGACCGGUACGGCCGCCACUCGGUCCUGGGAUCUUACAACUAUACAUUAAUG			0.0132	0.027	
GGCCAUGGAAACAUGGCGGCGGCAUAUGCGCGAGGACCGGUACGGCCGCCACUCGGGCAACAUGAGGAUCACCCAUGUUCCUCAU			0.211	0.454	
